“Also recorded” adds a separate entry of the source.
Tests used:
[1] = biological target: T1, endogenous mGlu5 in striatal neurons (Rattus norvegicus, UniProt P31424); test: Single cell Ca2+ imaging; type: cell-based; conditions: for effect on Quis-mediated Ca2+ responses (intracellular mGlu5): compound at 1, 5, 10 μM; for effect on single cell intracellular responses at 10-fold IC50: at 10-fold their IC50 values (refs 20, 25)
How it was run: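 Primary striatal cultures from 1-day-old neonatal rat pups, on gridded glass dishes, loaded with 5 μM Oregon Green 488 BAPTA-AM. Cultures were preincubated with 20 μM CPCCOEt (mGlu1 antagonist) plus 25 μM AMPA receptor antagonist, then imaged by confocal microscopy during agonist (Quis 10 μM) and NAM (1, 5, 10 μM) exposure. Signals were taken as fractional fluorescence change over basal and normalized to Quis response (% Quis).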

[2] = biological target: T1, endogenous mGlu5 in striatal neurons; test: Fluorescence-based Ca2+ flux assay with a microplate reader; type: cell-based
mGlu5 (mGlu5/HEK cells) = test: Single cell Ca2+ imaging; type: cell-based; conditions: for effect on DHPG-induced oscillatory Ca2+ response: DHPG 100 μM, NAM applied after agonist at 1, 5, 10 μM; for effect of NAM pretreatment on DHPG or Quis-mediated Ca2+ responses: DHPG 100 μM or Quis 10 μM
mGlu5 = conditions: read-out: published IC50; cited from earlier work
[3] = biological target: T2, endogenous mGlu5 in hippocampal neurons (Rattus norvegicus, UniProt P31424); test: Fluorescence-based Ca2+ flux assay with a microplate reader; type: cell-based
[4] = biological target: endogenous mGlu5 in cortical neurons (Rattus norvegicus, UniProt P31424); test: as above; type: cell-based
[5] = biological target: mGlu5 (mGlu5/HEK stable cell line) (Rattus norvegicus, UniProt P31424); test: as above; type: cell-based; conditions: for LLE: LLE = pIC50 − log P (consensus log Po/w Table 1, IC50 Table 3)
[6] = test system: mGlu5 (mGlu5/HEK stable cell line); test: as above; type: cell-based; conditions: LLE = pIC50 − log P (consensus log Po/w Table 1, IC50 Table 3)
[7] = biological target: T2, endogenous mGlu5 in hippocampal neurons; test: Single cell Ca2+ imaging; type: cell-based; conditions: pretreatment 1 μM, Quis 10 μM

Sequence of mGlu5 (mGlu5/HEK stable cell line) (Rattus norvegicus, UniProt P31424) (P31424 21-1203): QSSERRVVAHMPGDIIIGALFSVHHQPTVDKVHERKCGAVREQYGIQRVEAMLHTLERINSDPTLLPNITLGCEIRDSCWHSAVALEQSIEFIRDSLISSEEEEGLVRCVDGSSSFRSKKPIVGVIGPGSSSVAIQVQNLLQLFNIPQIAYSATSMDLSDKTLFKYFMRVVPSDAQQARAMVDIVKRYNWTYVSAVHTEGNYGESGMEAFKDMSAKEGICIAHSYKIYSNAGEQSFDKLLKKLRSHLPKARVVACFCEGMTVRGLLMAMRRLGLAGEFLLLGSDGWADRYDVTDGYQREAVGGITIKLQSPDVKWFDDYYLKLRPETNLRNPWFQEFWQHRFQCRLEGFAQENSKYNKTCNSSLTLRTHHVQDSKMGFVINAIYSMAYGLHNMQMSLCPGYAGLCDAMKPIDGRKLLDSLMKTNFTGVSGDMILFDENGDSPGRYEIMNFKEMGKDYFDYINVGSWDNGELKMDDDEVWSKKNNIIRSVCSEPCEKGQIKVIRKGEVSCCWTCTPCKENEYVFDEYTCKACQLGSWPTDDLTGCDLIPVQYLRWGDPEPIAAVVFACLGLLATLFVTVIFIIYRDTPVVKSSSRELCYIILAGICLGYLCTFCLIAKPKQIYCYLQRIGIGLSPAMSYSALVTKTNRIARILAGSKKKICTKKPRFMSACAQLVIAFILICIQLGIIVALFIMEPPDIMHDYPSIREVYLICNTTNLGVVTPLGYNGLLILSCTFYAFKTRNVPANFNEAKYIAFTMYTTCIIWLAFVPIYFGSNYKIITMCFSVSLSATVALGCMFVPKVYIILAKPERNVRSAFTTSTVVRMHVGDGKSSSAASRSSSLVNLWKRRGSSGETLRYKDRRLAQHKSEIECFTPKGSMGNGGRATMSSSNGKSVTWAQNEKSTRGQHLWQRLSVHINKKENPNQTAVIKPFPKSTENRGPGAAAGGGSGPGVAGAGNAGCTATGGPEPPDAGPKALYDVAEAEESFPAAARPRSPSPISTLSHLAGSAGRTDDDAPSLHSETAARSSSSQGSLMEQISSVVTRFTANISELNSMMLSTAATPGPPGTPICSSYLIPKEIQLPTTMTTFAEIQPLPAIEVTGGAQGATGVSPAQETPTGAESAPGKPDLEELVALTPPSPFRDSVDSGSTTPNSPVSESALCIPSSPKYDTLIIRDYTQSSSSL
Sequence of endogenous mGlu5 in cortical neurons (P31424 21-1203): as above
T1 sequence (P31424 21-1203): as above
T2 sequence (P31424 21-1203): as above
Sequence of mGlu5 (mGlu5/HEK stable cell line) (P31424 21-1203): as above

For `NC(CC1c2ccccc2Sc2ccccc21)(C(=O)O)C1CC(C(=O)O)C1` (mixture of isomers) [LY393053, 2-Amino-2-(3-cis/trans-carboxycyclobutyl)-3-(9H-thioxanthen-9-yl) propionic acid], the “effect on Quis-mediated Ca2+ responses (intracellular mGlu5)” value (from here on “effect on Quis-mediated Ca2+ responses”) ([1]; striatal neurons, Quis 10 μM) was “neither 5MPEP,[34] a neutral allosteric modulator, nor LY393053 affected Quis-induced Ca^2+ rises”.
For `Cc1cccnc1C#Cc1ccccc1` [5MPEP, 5-methyl-6-(phenylethynyl)-pyridine], the “effect on Quis-mediated Ca2+ responses” value ([1]; striatal neurons, Quis 10 μM) was “neither 5MPEP,[34] a neutral allosteric modulator, nor LY393053 affected Quis-induced Ca^2+ rises”.
In the case of `COC(=O)N1CC[C@@H]2[C@H]1CCC[C@@]2(O)C#Cc1cccc(C)c1` [AFQ056, methyl (3aR,4S,7aR)-4-hydroxy-4-[(3-methylphenyl)ethynyl]octahydro-1H-indole-1-carboxylate], the IC50 [2] is reported as 9440 ± 3780 nM, the “fold shift of IC50 between mGlu5/HEK cells and striatal cultures” value [2] is reported as 250 fold and the “effect on DHPG-induced oscillatory Ca2+ response” value (mGlu5 (mGlu5/HEK cells)) is reported as “inhibited; also recorded: blocked”. For the same molecule, the “effect on Quis-induced Ca2+ response” value (mGlu5 (mGlu5/HEK cells); Quis 10 μM, NAM at 1, 5, 10 μM) was “inhibited; also recorded: blocked”, the “effect of NAM pretreatment on DHPG or Quis-mediated Ca2+ responses” value (from here on “effect of NAM pretreatment”) (mGlu5 (mGlu5/HEK cells)) was “completely blocked” and the IC50 (mGlu5) was 30 nM. It also gave an IC50 [3] of 257 ± 27.4 nM, an IC50 [4] of 270 ± 73 nM and an LLE [5] of 4.57. For the same molecule, the “effect on Quis-mediated Ca2+ responses” value ([1]; striatal neurons, Quis 10 μM) was “neither 1, 5, nor 10 μM AFQ056 blocked Quis-mediated Ca^2+ responses; also recorded: did not completely block; also recorded: fails to block” and the “effect on DHPG-induced Ca2+ response” value ([1]; striatal neurons, pre- or post-treatment, cell-surface only agonist DHPG) was “blocked”.
In the case of `C[C@@H](Oc1nnc(-c2ccncc2)n1C)c1cc(-c2cccc(Cl)c2)on1` [AZD2066, 4-[5-[(1R)-1-[5-(3-chlorophenyl)-3-isoxazolyl]ethoxy]-4-methyl-4H-1,2,4-triazol-3-yl]pyridine], the IC50 [2] is reported as 3560 ± 520 nM, the “effect on DHPG-induced oscillatory Ca2+ response” value (mGlu5 (mGlu5/HEK cells)) is reported as “blocked” and the “effect of NAM pretreatment” value (mGlu5 (mGlu5/HEK cells)) is reported as “completely blocked”. The IC50 [3] was 96.2 ± 17.8 nM, the IC50 [4] was 380 ± 78 nM and the LLE [6] was 4.29. The “effect on single cell intracellular responses at 10-fold IC50” value [1] was “did not block” and the “effect on Quis-mediated Ca2+ responses” value ([1]; striatal neurons, Quis 10 μM) was “less effective”.
With `N[C@H](C(=O)O)c1cc(O)cc(O)c1` [DHPG, (S)-3,5-dihydroxyphenylglycine] the “maximum DHPG-induced Ca2+ increase, % of the Quis-induced response” value ([2]; plate reader, cell type not given) was 15–20%.
With `CN1CC(=O)N=C1NC(=O)Nc1cccc(Cl)c1` [Fenobam, N-(3-chlorophenyl)-N′-(4,5-dihydro-1-methyl-4-oxo-1H-imidazol-2-yl)urea] the IC50 [2] was 2930 ± 480 nM, the “fold shift of IC50 between mGlu5/HEK cells and striatal cultures” value [2] was 16 fold and the “effect on Quis-induced Ca2+ response at 1 μM NAM” value (“effect … at 1 μM NAM” for short) [7] was “less effective”. The “effect on DHPG-induced oscillatory Ca2+ response” value (mGlu5 (mGlu5/HEK cells)) was “blocked”, the “effect … at 1 μM NAM” value (mGlu5 (mGlu5/HEK cells); pretreatment 1 μM, Quis 10 μM) was “less effective” and the “effect of NAM pretreatment” value (mGlu5 (mGlu5/HEK cells)) was “completely blocked”. For the same molecule, the IC50 [3] was 442 ± 150 nM, the IC50 [4] was 807 ± 53.5 nM and the LLE ([4]; cortical, LLE = pIC50 − log P (consensus log Po/w Table 1, IC50 Table 3)) was 2.94. For the same molecule, the LLE [5] was 5.50, the “effect on single cell intracellular responses at 10-fold IC50” value [1] was “did not block” and the “effect on Quis-mediated Ca2+ responses” value ([1]; striatal neurons, Quis 10 μM) was “less effective”. The “effect … at 1 μM NAM” value ([1]; striatal, pretreatment 1 μM, Quis 10 μM) was “less effective”.
In the case of `Cc1cccc(C#Cc2ccccc2)n1` [MPEP, 2-methyl-6-(phenylethynyl)pyridine], the “effect on DHPG-induced oscillatory Ca2+ response” value (mGlu5 (mGlu5/HEK cells)) is reported as “blocked” and the “effect of NAM pretreatment” value (mGlu5 (mGlu5/HEK cells)) is reported as “completely blocked”.
For `N[C@@H](Cn1oc(=O)[nH]c1=O)C(=O)O` [Quis, Quisqualate], the EC50 [2] was 1310 ± 360 nM, the “fold difference in EC50 between the cortical and hippocampal neurons and the striatum, respectively” value ([2]; Quis) was 8–10 fold and the “fold difference in the EC50 for Quis in HEK cells versus striatal neurons” value ([2]; mGlu5/HEK versus endogenous mGlu5-expressing striatal neurons) was 42 fold. The “Quis EC80” value ([2]; striatal) was 5250 ± 1430 nM, the “difference in EC50 between cell surface and intracellular mGlu5” value ([2]; striatum, Quis with versus without LY393053 20 μM) was “no difference in EC50” and the EC50 [3] was 122 ± 12.1 nM. For the same molecule, the “Quis EC80” value ([3]; hippocampal) was 515 ± 51.4 nM, the “fold difference in potency, Quis with versus without LY393053” value ([3]; hippocampus, LY393053 20 μM) was roughly 1.8 fold and the EC50 [4] was 168 ± 55.8 nM. For the same molecule, the “fold difference in potency, Quis with versus without LY393053” value ([4]; cortex, LY393053 20 μM) was roughly 1.8 fold, the “Quis EC80” value ([4]; cortical) was 670 ± 223 nM and the “Quis EC80” value [5] was 125 ± 32.3 nM.
For `Cc1nc(C#Cc2ccnc(Cl)c2)c(C)n1-c1ccc(F)cc1` [RG7090, 2-chloro-4-((1-(4-fluorophenyl)-2,5-dimethyl-1H-imidazol-4-yl)ethynyl)pyridine], the IC50 [2] was 62 ± 17.5 nM, the “effect on DHPG-induced oscillatory Ca2+ response” value (mGlu5 (mGlu5/HEK cells)) was “blocked” and the “effect of NAM pretreatment” value (mGlu5 (mGlu5/HEK cells)) was “completely blocked”. For the same molecule, the IC50 [3] was 8.97 ± 3.4 nM, the IC50 [4] was 80.2 ± 16.8 nM and the “fold difference of potency in cortical neurons versus HEK cells” value [4] was 45 fold. The LLE [6] was 4.59 and the “effect on Quis-mediated Ca2+ responses” value ([1]; striatal neurons, Quis 10 μM) was “most effective; also recorded: very effective”.

From article PMC8753982 (ACS chemical neuroscience, 2019)
